Source: publication PMC4206694 (Journal of Medicinal Chemistry, 2014)

How the values were obtained:
[1] = Pharmacokinetic analysis, plasma and brain levels; assay type: in vivo, mouse; conditions: single time point (6 h) after IP 1, 3, 10 or 30 mg/kg, Figure S3
Outline: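 Compound in 5% DMSO/10% cremophor EL/85% D5W (pH 7.2) was dosed to adult mice (0.2 mL total). Mice were killed by CO2. Plasma came from ACD-treated blood spun at 9300g. Brains were rinsed in PBS and homogenized in 3 volumes of PBS. Plasma or lysate (100 μL) was precipitated with 200 μL acetonitrile/0.15% formic acid and spun at 13120g for 5 min. Supernatant was analysed by HPLC/MS/MS.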

[2] = target: T1, CYP2C8 (Homo sapiens, UniProt P10632); assay: Cytochrome P450 inhibition, CYP2C8; assay type: in vitro ADME
T1 sequence (P10632 1-490): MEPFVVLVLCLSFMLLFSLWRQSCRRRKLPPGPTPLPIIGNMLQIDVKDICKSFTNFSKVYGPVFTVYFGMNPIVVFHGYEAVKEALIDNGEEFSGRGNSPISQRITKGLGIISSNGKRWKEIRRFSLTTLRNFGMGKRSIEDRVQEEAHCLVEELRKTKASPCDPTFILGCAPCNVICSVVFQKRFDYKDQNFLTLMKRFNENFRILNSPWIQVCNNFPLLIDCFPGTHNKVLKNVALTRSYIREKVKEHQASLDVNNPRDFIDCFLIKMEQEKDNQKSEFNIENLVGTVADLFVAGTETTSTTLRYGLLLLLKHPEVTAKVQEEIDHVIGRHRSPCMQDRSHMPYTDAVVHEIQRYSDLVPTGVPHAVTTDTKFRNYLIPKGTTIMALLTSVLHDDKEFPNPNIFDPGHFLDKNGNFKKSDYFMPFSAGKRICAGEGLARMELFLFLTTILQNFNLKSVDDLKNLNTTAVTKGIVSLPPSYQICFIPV

[3] = target: CYP3D6 (Homo sapiens, UniProt P10635); assay: Cytochrome P450 inhibition, CYP3D6; assay type: in vitro ADME
CYP3D6, sequence (P10635 whole entry): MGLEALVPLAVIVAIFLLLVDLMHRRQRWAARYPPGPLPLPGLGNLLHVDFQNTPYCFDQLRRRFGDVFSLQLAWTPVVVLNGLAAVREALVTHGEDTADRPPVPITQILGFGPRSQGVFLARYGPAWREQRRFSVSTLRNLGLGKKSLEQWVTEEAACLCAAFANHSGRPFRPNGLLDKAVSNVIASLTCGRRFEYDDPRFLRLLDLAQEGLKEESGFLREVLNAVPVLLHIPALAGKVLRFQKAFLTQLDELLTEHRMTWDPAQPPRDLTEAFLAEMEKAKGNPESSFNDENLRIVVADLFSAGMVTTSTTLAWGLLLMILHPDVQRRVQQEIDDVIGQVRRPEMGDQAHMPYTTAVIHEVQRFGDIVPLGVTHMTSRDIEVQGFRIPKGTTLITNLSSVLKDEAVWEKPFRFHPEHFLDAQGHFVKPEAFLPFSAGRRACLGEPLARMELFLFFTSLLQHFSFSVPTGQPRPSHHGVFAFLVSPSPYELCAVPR

[4] = target: CYP3A4 (Homo sapiens, UniProt P08684); assay: Cytochrome P450 inhibition, CYP3A4; assay type: in vitro ADME
CYP3A4, sequence (P08684 whole entry): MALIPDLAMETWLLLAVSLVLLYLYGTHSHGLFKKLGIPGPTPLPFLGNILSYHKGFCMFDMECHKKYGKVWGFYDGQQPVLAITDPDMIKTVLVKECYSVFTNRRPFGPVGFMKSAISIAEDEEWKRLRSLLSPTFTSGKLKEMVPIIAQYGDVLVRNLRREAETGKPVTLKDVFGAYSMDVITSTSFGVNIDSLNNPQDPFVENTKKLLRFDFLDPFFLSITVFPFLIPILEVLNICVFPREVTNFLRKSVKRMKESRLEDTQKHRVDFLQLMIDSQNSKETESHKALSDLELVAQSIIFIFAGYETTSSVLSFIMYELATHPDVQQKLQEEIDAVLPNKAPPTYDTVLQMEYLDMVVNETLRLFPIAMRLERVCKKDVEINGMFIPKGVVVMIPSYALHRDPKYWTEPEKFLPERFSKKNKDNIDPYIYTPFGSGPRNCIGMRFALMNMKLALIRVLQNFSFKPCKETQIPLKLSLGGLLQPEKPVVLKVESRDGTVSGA

[5] = tested on: newborn hippocampal neurons; assay: In vivo hippocampal neuroprotection assay; set-up: species or system mouse; conditions: for number of surviving newborn hippocampal neurons (BrdU+ cells): ICV 10 μM, Figure 1
Outline: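 Adult (12-week) wild-type […] mice, environmentally deprived, four per group. Compound was infused ICV into the left lateral ventricle by implanted osmotic minipump (0.5 μL/h, 7 days) or given IP twice daily. BrdU 50 mg/kg/day IP for 6 days; perfused 24 h after last BrdU. Anti-BrdU staining after formamide/SSC and HCl unmasking. BrdU+ SGZ/dentate cells counted contralaterally, every fifth section, normalized to dentate gyrus volume.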

[6] = target: T2, CYP2B6 (Homo sapiens, UniProt P20813); assay: Cytochrome P450 inhibition, CYP2B6; assay type: in vitro ADME
T2 sequence (P20813 1-491): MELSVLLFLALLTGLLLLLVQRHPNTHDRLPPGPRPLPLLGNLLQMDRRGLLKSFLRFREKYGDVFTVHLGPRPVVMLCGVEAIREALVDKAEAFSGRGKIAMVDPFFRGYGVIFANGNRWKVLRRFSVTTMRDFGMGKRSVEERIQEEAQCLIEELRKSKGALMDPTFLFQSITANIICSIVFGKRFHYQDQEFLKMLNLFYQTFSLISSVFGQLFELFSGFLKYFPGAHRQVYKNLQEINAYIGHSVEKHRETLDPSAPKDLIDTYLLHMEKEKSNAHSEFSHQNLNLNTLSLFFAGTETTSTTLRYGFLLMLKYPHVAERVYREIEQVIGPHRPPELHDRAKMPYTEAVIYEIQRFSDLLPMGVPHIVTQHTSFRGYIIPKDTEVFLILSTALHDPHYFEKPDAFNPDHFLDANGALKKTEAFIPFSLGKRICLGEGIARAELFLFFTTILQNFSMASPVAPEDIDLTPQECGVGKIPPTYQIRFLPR

[7] = tested on: dopaminergic neurons within the SNc; assay: MPTP model of Parkinson's disease; assay type: in vivo, mouse; conditions: BID, 21 days after MPTP; for rescue of TH+ neurons: 10 mg kg^–1 day^–1, IP
Outline: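 Adult male C57Bl/6 mice, individually housed 1 week, received free-base MPTP 30 mg/kg/day IP for 5 days. Compound or vehicle was started on day 6, 24 h after the last MPTP dose, and given twice daily for 21 days. After perfusion and fixation in 4% paraformaldehyde, every fourth section through striatum and SNc was stained for tyrosine hydroxylase. TH+ cells were counted blinded; mean ± SEM.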

[8] = target: μ-opioid receptor (Homo sapiens, UniProt P35372); assay: Psychoactive Drug Screening Program competition binding, μ-opioid receptor; conditions: read-out: IC50 μ-opioid receptor; ligand displacement, PDSP
μ-opioid receptor, sequence (P35372 whole entry, species assumed): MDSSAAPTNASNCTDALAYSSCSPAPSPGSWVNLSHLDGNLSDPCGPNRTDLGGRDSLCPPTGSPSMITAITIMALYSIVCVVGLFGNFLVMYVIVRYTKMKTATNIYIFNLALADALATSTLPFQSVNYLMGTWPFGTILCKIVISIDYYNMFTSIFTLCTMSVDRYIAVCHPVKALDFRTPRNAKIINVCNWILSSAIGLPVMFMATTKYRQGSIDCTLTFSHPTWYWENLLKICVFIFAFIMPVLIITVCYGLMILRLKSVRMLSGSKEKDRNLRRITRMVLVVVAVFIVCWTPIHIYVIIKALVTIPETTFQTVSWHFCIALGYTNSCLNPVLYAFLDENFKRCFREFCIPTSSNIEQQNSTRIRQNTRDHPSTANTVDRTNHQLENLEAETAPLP

[9] = target: CYP2C9 (Homo sapiens, UniProt P11712); assay: Cytochrome P450 inhibition, CYP2C9; assay type: in vitro ADME
CYP2C9, sequence (P11712 whole entry): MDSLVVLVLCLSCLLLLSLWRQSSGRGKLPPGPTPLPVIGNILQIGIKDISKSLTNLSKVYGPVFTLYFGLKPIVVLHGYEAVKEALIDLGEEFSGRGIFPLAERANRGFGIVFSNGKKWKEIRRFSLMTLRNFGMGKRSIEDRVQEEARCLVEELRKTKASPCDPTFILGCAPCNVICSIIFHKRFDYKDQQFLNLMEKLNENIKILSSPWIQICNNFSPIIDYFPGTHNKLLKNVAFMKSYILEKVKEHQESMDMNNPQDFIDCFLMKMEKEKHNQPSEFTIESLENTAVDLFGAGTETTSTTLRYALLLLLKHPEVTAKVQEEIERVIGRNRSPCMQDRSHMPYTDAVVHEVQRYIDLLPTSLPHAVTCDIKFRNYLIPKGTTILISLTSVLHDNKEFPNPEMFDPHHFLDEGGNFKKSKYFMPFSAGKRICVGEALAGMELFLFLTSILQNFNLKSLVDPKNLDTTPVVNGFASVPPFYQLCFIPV

[10] = tested on: newborn hippocampal neurons; conditions: cited from earlier work
[11] = cited from earlier work
[12] = cited from earlier work; remark: listed apart in the source
[13] = tested on: motor neurons in the spinal cord; conditions: cited from earlier work
[14] = tested on: dopaminergic neurons within the SNc; conditions: cited from earlier work
[15] = cited from earlier work; remark: listed apart in the source
[16] = tested on: cerebral cortical neurons; conditions: cited from earlier work
[17] = Long-term treatment tolerability; assay type: in vivo

For `COc1cccc(NC[C@H](F)Cn2c3ccc(Br)cc3c3cc(Br)ccc32)n1` [(−)-15, (S)-N-(3-(3,6-Dibromo-9H-carbazol-9-yl)-2-fluoropropyl)-6-methoxypyridin-2-amine], the “plasma and brain concentrations compared with racemic 15” value [1] was “indistinguishable”, the CYP2C8 sensitivity [2] was “insensitive” and the CYP3D6 sensitivity [3] was “insensitive”. The CYP3A4 sensitivity [4] was “insensitive”, the “enantiomer-specific neuroprotective activity in mouse model of neurogenesis” value ([5]; pure enantiomers dosed ICV 7 days, Figure 2) was “highly active” and the CYP2B6 sensitivity [6] was “insensitive”. The “neuroprotective activity in MPTP model (enantiomers)” value ([7]; IP, Figure 3) was “strongly protective”, the IC50 [8] was 8.2 µM and the CYP2C9 sensitivity [9] was “insensitive”.
For `OC(CNc1ccccc1)Cn1c2ccc(Br)cc2c2cc(Br)ccc21` (stereo not drawn) [compound 1], the “number of surviving newborn hippocampal cells” value ([10]; unbiased in vivo screen, 1 week) is listed as “approximately doubled”, the “neuroprotective effect in retinal degeneration” value [11] is listed as “neuroprotective effects” and the antidepressant effect [12] is listed as “antidepressant activity”. For the same molecule, the “motor neuron cell death in spinal cord of G93A SOD1 transgenic mice” value [13] was “minimize motor neuron cell death in the spinal cord”, the “protection of neurons in the substantia nigra, MPTP mouse model” value [14] was “protect neurons in the substantia nigra” and the “neuroprotective effect in age-related cognitive decline” value [15] was “neuroprotective effects”.
For `COc1cccc(NCC(F)Cn2c3ccc(Br)cc3c3cc(Br)ccc32)c1` (stereo not drawn) [compound 2], the “activity in the in vivo hippocampal neuroprotection assay” value ([10]; previous studies) is listed as “substantially improved the activity”, the antidepressant effect [12] is listed as “exert antidepressant effects” and the “protection of cerebral cortical neurons, moderate fluid percussion TBI” value [16] is listed as “protect rat cerebral cortical neurons”. The “rescue of TH+ neurons” value [7] was “around 75%”, the “dose showing significant neuroprotective effect in MPTP model” value ([7]; IP) was 5 mg kg^–1 day^–1 and the “motor neuron cell death in spinal cord of G93A SOD1 transgenic mice” value [13] was “minimize motor neuron cell death in the spinal cord”. The “impact on weight, behavior, or appearance” value ([17]; up to 40 mg kg^–1 day^–1 for 21 days) was “no negative impact on the weight, behavior, or appearance” and the “protection of neurons in the substantia nigra, MPTP mouse model” value [14] was “protect neurons in the substantia nigra”.
In the case of `[N-]=[N+]=NCC(F)Cn1c2ccc(Br)cc2c2cc(Br)ccc21` (stereo not drawn) [compound 11, 9-(3-Azido-2-fluoropropyl)-3,6-dibromo-9H-carbazole], the “number of surviving newborn hippocampal neurons (BrdU+ cells)” value (“number … (BrdU+ cells)” below) ([5]; 7 days) is reported as “inactive”.
For `Cl.NCC(F)Cn1c2ccc(Br)cc2c2cc(Br)ccc21` (stereo not drawn) [compound 12, 3-(3,6-Dibromo-9H-carbazol-9-yl)-2-fluoropropan-1-amine], the “number … (BrdU+ cells)” value ([5]; 7 days) was “increase in the number of BrdU+ cells compared with vehicle”.
In the case of `COc1cccc(NCC(F)Cn2c3ccc(Br)cc3c3cc(Br)ccc32)n1` (stereo not drawn) [compound 15, N-(3-(3,6-Dibromo-9H-carbazol-9-yl)-2-fluoropropyl)-6-methoxypyridin-2-amine], the “number … (BrdU+ cells)” value ([5]; 7 days) is reported as “approximately doubled”, the “dose at which active in hippocampal neuroprotection” value ([5]; IP, 7 days) is reported as 1 mg kg^–1 day^–1 and the “dose at which ceiling of efficacy is reached in hippocampal neuroprotection” value ([5]; IP, 7 days) is reported as 10 mg kg^–1 day^–1. For the same molecule, the “rescue of TH+ neurons” value [7] was “over 85%”, the “dose showing significant neuroprotective effect in MPTP model” value ([7]; IP) was 1 mg kg^–1 day^–1 and the “impact on weight, behavior, or appearance” value ([17]; up to 10 mg kg^–1 day^–1 for 21 days) was “no negative impact on the weight, behavior, or appearance”.
In the case of `NCC(O)Cn1c2ccc(Br)cc2c2cc(Br)ccc21` (stereo not drawn) [compound 16, 1-Amino-3-(3,6-dibromo-9H-carbazol-9-yl)propan-2-ol], the “number … (BrdU+ cells)” value ([5]; 7 days) is reported as “increase in the number of BrdU+ cells compared with vehicle”.
With `COc1cccc(NCC(O)Cn2c3ccc(Br)cc3c3cc(Br)ccc32)n1` (stereo not drawn) [compound 17, 1-(3,6-Dibromo-9H-carbazol-9-yl)-3-((6-methoxypyridin-2-yl)amino)propan-2-ol] the “number … (BrdU+ cells)” value ([5]; 7 days) was “increase in the number of BrdU+ cells compared with vehicle”.
